Measured values: ChEMBL document CHEMBL1143257, “Structure-activity relationships of novel HIV-1 protease inhibitors containing the 3-amino-2-chlorobenzoyl-allophenylnorstatine structure” (Bioorg Med Chem, 2008)

Columns and labels:
[1] = test system: Human immunodeficiency virus 1; assay: Antiviral activity against HIV1 mutant strain 4; assay type: functional, organism-based
[2] = test system: Human immunodeficiency virus 1; assay: Antiviral activity against HIV1 3B in presence of 50% human serum; assay type: functional, organism-based; conditions: Human immunodeficiency virus 1, 3B
[3] = test system: Human immunodeficiency virus 1; assay: Antiviral activity against wild type HIV1; assay type: functional, organism-based
[4] = test system: Human immunodeficiency virus 1; assay: Antiviral activity against HIV1 mutant strain 6; assay type: functional, organism-based
[5] = test system: Human immunodeficiency virus 1; assay: Antiviral activity against HIV1 mutant strain 7; assay type: functional, organism-based
Outline: (§1)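 PhenoSense phenotypic assay. Strain 7 protease mutations include T4A, L10I, K20R, L23I, L33F, E35D, M36I, K43T, M46L. EC50 in µM. Fold change is versus the wild-type EC50.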

[6] = test system: Human immunodeficiency virus 1; assay: Antiviral activity against HIV1 mutant strain 3; assay type: functional, organism-based
[7] = test system: Human immunodeficiency virus 1; assay: Antiviral activity against HIV1 mutant strain 2; assay type: functional, organism-based
Outline: (§2)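 PhenoSense phenotypic assay. Strain 2 protease carries L10I, G16A, K45V, F53L, I54V, K55N, D60E, L63P, A71V, I72K, V77I, V82F, I84V, L90M, I93L. EC50 in µM. Fold change is versus the wild-type EC50.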

[8] = test system: Human immunodeficiency virus 1; assay: Antiviral activity against HIV1 mutant strain 5; assay type: functional, organism-based
[9] = test system: Human immunodeficiency virus 1; assay: Antiviral activity against HIV1 mutant strain 1; assay type: functional, organism-based
Outline: (§3)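 PhenoSense phenotypic susceptibility assay on multi-drug-resistant clinical HIV-1 protease variant strains, run in parallel with a wild-type reference. EC50 read in µM. Fold change is mutant EC50 divided by wild-type EC50.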

[10] = test system: Human immunodeficiency virus 1; assay: Antiviral activity against HIV1 3B; assay type: functional, organism-based; conditions: Human immunodeficiency virus 1, 3B
[11] = test system: Human immunodeficiency virus 1; assay: Ratio of EC50 for HIV1 mutant strain 1 to EC50 for wild type HIV1; assay type: functional; outline: as §3
[12] = test system: Human immunodeficiency virus 1; assay: Ratio of EC50 for HIV1 mutant strain 2 to EC50 for wild type HIV1; assay type: functional; outline: as §2
[13] = test system: Human immunodeficiency virus 1; assay: Ratio of EC50 for HIV1 mutant strain 6 to EC50 for wild type HIV1; assay type: functional
[14] = test system: Human immunodeficiency virus 1; assay: Ratio of EC50 for HIV1 mutant strain 7 to EC50 for wild type HIV1; assay type: functional; outline: as §1
[15] = test system: Human immunodeficiency virus 1; assay: Ratio of EC50 for HIV1 mutant strain 4 to EC50 for wild type HIV1; assay type: functional
[16] = test system: Human immunodeficiency virus 1; assay: Ratio of EC50 for HIV1 mutant strain 3 to EC50 for wild type HIV1; assay type: functional
[17] = molecular target: Protease (Human immunodeficiency virus 1, UniProt Q9YQ12); assay: Inhibition of HIV1 protease
Chain of Protease (Q9YQ12 whole entry): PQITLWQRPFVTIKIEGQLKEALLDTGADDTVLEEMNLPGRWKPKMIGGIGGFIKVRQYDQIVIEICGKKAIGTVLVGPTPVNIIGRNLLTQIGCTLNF

[18] = test system: Human immunodeficiency virus 1; assay: Ratio of EC50 for HIV1 mutant strain 5 to EC50 for wild type HIV1; assay type: functional
[19] = Metabolic stability in human liver microsomes assessed as compound remaining at 5 uM in presence of UDPGA by RP-HPLC; assay type: ADME, Microsome; conditions: read-out: Stability
Outline: (§4)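 Test drug at 5 µM incubated with liver microsomes (0.5 mg/ml) plus cofactor (1 mM NADPH or 5 mM UDPGA) at 37 °C for 30 min. Residual drug measured by RP-HPLC. Values are the mean percent remaining of duplicates.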

[20] = Metabolic stability in human liver microsomes assessed as compound remaining at 5 uM in presence of NADPH by RP-HPLC; assay type: ADME, Microsome; conditions: read-out: Stability; outline: as §4
[21] = Volume of distribution at steady state in Beagle dog at 15 mg/kg, iv; assay type: ADME, organism-based, Canis lupus familiaris; design: dose 15 mg/kg, route intravenous; conditions: in vivo, read-out: Vdss
[22] = AUC in Beagle dog at 15 mg/kg, po; assay type: ADME, organism-based, Canis lupus familiaris; design: dose 15 mg/kg, route oral; conditions: plasma
[23] = test system: Liver; assay: Metabolic stability in dog liver microsomes assessed as compound remaining in presence of UDPGA by RP-HPLC; assay type: ADME, Canis lupus familiaris, Microsome; outline: as §4
[24] = Cmax in Beagle dog at 15 mg/kg, po; assay type: ADME, organism-based, Canis lupus familiaris; design: dose 15 mg/kg, route oral; conditions: in vivo
[25] = Plasma clearance in Beagle dog at 15 mg/kg, iv; assay type: ADME, organism-based, Canis lupus familiaris; design: dose 15 mg/kg, route intravenous
[26] = Plasma concentration in Beagle dog at 15 mg/kg, po after 12 hrs; assay type: ADME, organism-based, Canis lupus familiaris; design: dose 15 mg/kg, route oral
[27] = Oral bioavailability in Beagle dog at 15 mg/kg; assay type: ADME, organism-based, Canis lupus familiaris; conditions: in vivo
[28] = test system: Liver; assay: Metabolic stability in dog liver microsomes assessed as compound remaining in presence of NADPH by RP-HPLC; assay type: ADME, Canis lupus familiaris, Microsome; outline: as §4
[29] = Tmax in Beagle dog at 15 mg/kg, po; assay type: ADME, organism-based, Canis lupus familiaris; design: dose 15 mg/kg, route oral; conditions: in vivo

EC50 [2]	EC50 [10]	Ki [17]	remaining at 5 µM [19]	remaining at 5 µM [20]	SMILES	EC50 [1]	EC50 [3]	EC50 [4]	EC50 [5]	EC50 [6]	EC50 [7]	EC50 [8]	EC50 [9]	also measured
66 nM	20 nM	0.152 nM	> 95%	54%	CCOc1ccc(C[C@H](NC(=O)c2cccc(N)c2Cl)[C@H](O)C(=O)N2CSC(C)(C)[C@H]2C(=O)NCc2c(C)cccc2C)cc1	–	–	–	–	–	–	–	–	–
138 nM	21 nM	0.255 nM	93%	66%	COc1cccc(C[C@H](NC(=O)c2cccc(N)c2Cl)[C@H](O)C(=O)N2CSC(C)(C)[C@H]2C(=O)NCc2ccccc2C)c1	–	–	–	–	–	–	–	–	–
77 nM	20 nM	0.163 nM	> 95%	74%	Cc1ccccc1CNC(=O)[C@H]1N(C(=O)[C@@H](O)[C@H](Cc2ccc3c(c2)OCO3)NC(=O)c2cccc(N)c2Cl)CSC1(C)C	–	–	–	–	–	–	–	–	–
35 nM	6 nM	0.31 nM	89%	65%	CCOc1ccc(C[C@H](NC(=O)c2cccc(N)c2Cl)[C@H](O)C(=O)N2CSC(C)(C)[C@H]2C(=O)NCc2ccccc2C)cc1	–	–	–	–	–	–	–	–	–
87 nM	36 nM	0.75 nM	> 95%	83%	COc1cccc(C[C@H](NC(=O)c2cccc(N)c2Cl)[C@H](O)C(=O)N2CCC(C)(C)[C@H]2C(=O)NCc2c(C)cccc2C)c1	–	–	–	–	–	–	–	–	Vd [21]: 1.9 L/kg; AUC [22]: 36.7 µM·h; Stability [23]: > 95%; Cmax [24]: 5000 nM; clearance [25]: 16.7 mL/min/kg; concentration at 12 h [26]: 710 nM; bioavailability [27]: 146%; Stability [28]: 69%; Tmax [29]: 60 min
88 nM	18 nM	0.311 nM	> 95%	60%	COc1ccc(C[C@H](NC(=O)c2cccc(N)c2Cl)[C@H](O)C(=O)N2CSC(C)(C)[C@H]2C(=O)NCc2ccccc2C)cc1	–	–	–	–	–	–	–	–	–
20 nM	17 nM	0.07 nM	> 95%	53%	Cc1cccc(C)c1CNC(=O)[C@H]1N(C(=O)[C@@H](O)[C@H](Cc2ccc3c(c2)OCO3)NC(=O)c2cccc(N)c2Cl)CSC1(C)C	–	–	–	–	–	–	–	–	–
80 nM	40 nM	0.804 nM	> 95%	63%	COc1ccc(C[C@H](NC(=O)c2cccc(N)c2Cl)[C@H](O)C(=O)N2CCC(C)(C)[C@H]2C(=O)NCc2c(C)cccc2C)cc1	–	–	–	–	–	–	–	–	–
14 nM	24 nM	0.138 nM	> 95%	58%	COc1ccc(C[C@H](NC(=O)c2cccc(N)c2Cl)[C@H](O)C(=O)N2CSC(C)(C)[C@H]2C(=O)NCc2c(C)cccc2C)cc1	–	–	–	–	–	–	–	–	–
270 nM	63 nM	0.861 nM	> 95%	53%	CCOc1ccc(C[C@H](NC(=O)c2cccc(N)c2Cl)[C@H](O)C(=O)N2CCC(C)(C)[C@H]2C(=O)NCc2c(C)cccc2C)cc1	–	–	–	–	–	–	–	–	–

Second part, the molecule before the results:

SMILES	EC50 [2]	EC50 [10]	Ki [17]	remaining at 5 µM [19]	remaining at 5 µM [20]	EC50 [1]	EC50 [3]	EC50 [4]	EC50 [5]	EC50 [6]	EC50 [7]	EC50 [8]	EC50 [9]	also measured
CC(C)(C)NC(=O)[C@@H]1C[C@@H]2CCCC[C@@H]2CN1C[C@@H](O)[C@H](Cc1ccccc1)NC(=O)[C@H](CC(N)=O)NC(=O)c1ccc2ccccc2n1	50 nM	7 nM	–	–	–	> 500 nM	1.9 nM	158 nM	141 nM	> 500 nM	97 nM	> 500 nM	> 500 nM	–
CC(C)CN(C[C@@H](O)[C@H](Cc1ccccc1)NC(=O)O[C@H]1CCOC1)S(=O)(=O)c1ccc(N)cc1	95 nM	16 nM	0.359 nM	–	–	51 nM	14 nM	432 nM	165 nM	143 nM	350 nM	615 nM	98 nM	Ratio EC50 [11]: 7; Ratio EC50 [12]: 25; Ratio EC50 [13]: 30; Ratio EC50 [14]: 12; Ratio EC50 [15]: 4; Ratio EC50 [16]: 10; Ratio EC50 [18]: 43
Cc1ccccc1CNC(=O)[C@H]1N(C(=O)[C@@H](O)[C@H](Cc2ccccc2)NC(=O)c2cccc(N)c2Cl)CSC1(C)C	165 nM	77 nM	0.353 nM	> 95%	46%	–	–	–	–	–	–	–	–	–
CC(C)(C)NC(=O)[C@@H]1CN(Cc2cccnc2)CCN1C[C@@H](O)C[C@@H](Cc1ccccc1)C(=O)N[C@H]1c2ccccc2C[C@H]1O	87 nM	23 nM	–	–	–	113 nM	7.6 nM	819 nM	145 nM	753 nM	464 nM	> 1500 nM	401 nM	–
Cc1c(O)cccc1C(=O)N[C@@H](CSc1ccccc1)[C@H](O)CN1C[C@H]2CCCC[C@H]2C[C@H]1C(=O)NC(C)(C)C	293 nM	19 nM	0.931 nM	–	–	> 1500 nM	5.4 nM	> 1500 nM	515 nM	413 nM	346 nM	776 nM	452 nM	Ratio EC50 [11]: 82; Ratio EC50 [12]: 64; Ratio EC50 [13]: >273; Ratio EC50 [14]: 94; Ratio EC50 [15]: >273; Ratio EC50 [16]: 75; Ratio EC50 [18]: 141
COC(=O)N[C@H](C(=O)N[C@@H](Cc1ccccc1)[C@@H](O)CN(Cc1ccc(-c2ccccn2)cc1)NC(=O)[C@@H](NC(=O)OC)C(C)(C)C)C(C)(C)C [ATAZANAVIR]	9 nM	< 4 nM	0.05 nM	> 95%	83%	95 nM	1.5 nM	134 nM	74 nM	23 nM	48 nM	266 nM	92 nM	Vd [21]: 2 L/kg; Ratio EC50 [11]: 62; Ratio EC50 [12]: 32; Ratio EC50 [13]: 90; Ratio EC50 [14]: 50; AUC [22]: 15 µM·h; Stability [23]: > 95%; Ratio EC50 [15]: 64; Cmax [24]: 4200 nM; clearance [25]: 26.7 mL/min/kg; concentration at 12 h [26]: 50 nM; bioavailability [27]: 102%; Stability [28]: 83%; Ratio EC50 [16]: 16; Tmax [29]: 30 min; Ratio EC50 [18]: 180
CC(C)c1nc(CN(C)C(=O)N[C@H](C(=O)N[C@@H](Cc2ccccc2)C[C@H](O)[C@H](Cc2ccccc2)NC(=O)OCc2cncs2)C(C)C)cs1 [RITONAVIR]	41 nM	2 nM	–	–	–	1000 nM	16 nM	> 3000 nM	> 3000 nM	> 3000 nM	> 3000 nM	> 3000 nM	1730 nM	–
